According to ChEMBL document CHEMBL1833946, “Synthesis of β-functionalized temoporfin derivatives for an application in photodynamic therapy” (Bioorg Med Chem Lett, 2011):
The source made the active and inactive calls. The calls are words filed in the database; no cut-off is given here.

How the values were obtained:
HT-29 [1] = assay: Phototoxicity against human HT29 cells irradiated with 652 nm diode laser at the rate of 50 J/cm'2 at 10 uM after 24 hrs by XTT assay in presence of 10% heat-inactivated fetal calf serum; type: functional, cell-based
Summary of the method: (§1)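 HT-29 cells seeded at 2 × 10⁴ cells/well. Loaded 24 h with 2 or 10 μM sensitizer (final; from 2 mM DMSO stock kept dark at 4 °C) in phenol-red-free RPMI 1640 plus 10% FCS. Irradiated at room temperature with a 652 nm diode laser, 100 mW/cm², 50 J/cm². Viability read by XTT absorbance.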

[2] = Chemical stability of the compound; type: physicochemical
HT-29 [3] = assay: Phototoxicity against human HT29 cells irradiated with 652 nm diode laser at the rate of 50 J/cm'2 at 2 uM after 24 hrs by XTT assay in presence of 10% heat-inactivated fetal calf serum; type: functional, cell-based; summary of the method: as §1
HT-29 [4] = assay: Cytotoxicity against human HT29 cells under dark condition at 2 uM after 24 hrs by XTT assay in presence of 10% heat-inactivated fetal calf serum; type: functional, cell-based
Summary of the method: (§2)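 HT-29 human colon adenocarcinoma cells seeded at 2 × 10⁴ cells/well. Incubated 24 h with 2 or 10 μM sensitizer (final, diluted from 2 mM DMSO stock) in phenol-red-free RPMI 1640 with 10% FCS. Cells kept without irradiation for dark toxicity. Viability measured by XTT absorbance.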

HT-29 [5] = assay: Cytotoxicity against human HT29 cells under dark condition at 10 uM after 24 hrs by XTT assay in presence of 10% heat-inactivated fetal calf serum; type: functional, cell-based; summary of the method: as §2

Compound	Activity (HT-29 [1])	Stability [2]	Activity (HT-29 [3])	Activity (HT-29 [4])	Activity (HT-29 [5])
Oc1cccc(-c2c3nc(c(-c4cccc(O)c4)c4ccc([nH]4)c(-c4cccc(O)c4)c4nc(c(-c5cccc(O)c5)c5ccc2[nH]5)C(O)(C(F)(F)F)C4(O)C(F)(F)F)C=C3)c1 (stereo not given)	Active	Stable	Active	inactive	inactive
Oc1cccc(-c2c3nc(c(-c4cccc(O)c4)c4ccc([nH]4)c(-c4cccc(O)c4)c4nc(c(-c5cccc(O)c5)c5ccc2[nH]5)C(O)(c2cc(C(F)(F)F)cc(C(F)(F)F)c2)C4(O)c2cc(C(F)(F)F)cc(C(F)(F)F)c2)C=C3)c1 (stereo not given)	Active	Stable	inactive	inactive	inactive
CCCCCCC1(O)c2nc(c(-c3cccc(O)c3)c3ccc([nH]3)c(-c3cccc(O)c3)c3nc(c(-c4cccc(O)c4)c4ccc([nH]4)c2-c2cccc(O)c2)C=C3)C1(O)CCCCCC (stereo not given)	Active	Stable	Active	inactive	inactive
